Experimental data: ChEMBL document CHEMBL4480420, “Specificity of extended O-aryloxycarbonyl hydroxamates as inhibitors of a class C β-lactamase” (Bioorg Med Chem, 2019)

Assays:
[1] = molecular target: Beta-lactamase (Enterobacter cloacae) (UniProt P05364); test: Irreversible inhibition of Enterobacter cloacae P99 beta-lactamase assessed as ratio of K2/K3 using cephalothin as substrate by spectrophotometric analysis
Outline: (§1)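 Reactions ran at 25 °C in 20 mM MOPS, pH 7.5, with 0.1% BSA. Time courses: aliquots taken into 300 µM cephalothin, initial rates read at 270 nm. Titrations: 150 nM enzyme with 0–2.0 µM inhibitor, run to completion. Both datasets were fitted together to an acylation/partition scheme, k2 fixed at 100 s⁻¹. k_i = k1/(1 + k2/k3).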

[2] = molecular target: Beta-lactamase (Enterobacter cloacae) (UniProt P05364); test: Binding affinity to Enterobacter cloacae P99 beta-lactamase assessed as increase in molecular weight of enzyme-compound complex by mass-spectra analysis (reference value: 39192 Da)
Outline: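 P99 enzyme was analysed by electrospray MS before and after inactivation. Protein was precipitated with trichloroacetic acid, then the precipitate was washed and dried before analysis.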

[3] = molecular target: Beta-lactamase (Enterobacter cloacae) (UniProt P05364); test: Irreversible inhibition of Enterobacter cloacae P99 beta-lactamase assessed as second-order rate constant for enzyme-inhibitor complex using cephalothin as substrate by spectrophotometric analysis; outline: as §1
Beta-lactamase = Beta-lactamase (Enterobacter cloacae, UniProt P05364); test: Irreversible inhibition of Enterobacter cloacae P99 beta-lactamase using cephalothin as substrate by spectrophotometric analysis
Sequence of Beta-lactamase (P05364 whole entry): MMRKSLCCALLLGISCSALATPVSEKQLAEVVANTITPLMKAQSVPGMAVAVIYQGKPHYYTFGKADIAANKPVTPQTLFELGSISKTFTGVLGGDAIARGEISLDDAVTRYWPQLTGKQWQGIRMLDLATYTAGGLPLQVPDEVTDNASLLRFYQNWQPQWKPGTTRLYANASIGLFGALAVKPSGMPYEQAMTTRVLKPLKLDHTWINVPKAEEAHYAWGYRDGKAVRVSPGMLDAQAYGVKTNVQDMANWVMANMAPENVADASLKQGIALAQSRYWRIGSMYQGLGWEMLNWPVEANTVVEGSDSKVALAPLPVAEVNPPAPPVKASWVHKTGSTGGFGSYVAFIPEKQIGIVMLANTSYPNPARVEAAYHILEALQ
Outline: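 P99 class C β-lactamase (stock concentration by A280, ε 7.1 x 10⁴ M⁻¹cm⁻¹) incubated with inhibitor in 20 mM MOPS pH 7.5, 0.1% BSA, 25 °C. Aliquots diluted 1:50 into 300 μM cephalothin; initial rates followed at 270 nm over time. Titration: 150 nM enzyme with 0–2.0 μM inhibitor to end-point. Time-course and titration data fitted jointly to Scheme 2, k2 fixed at 100 s⁻¹, giving k1, k2/k3 and k_i.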

Sequence of Beta-lactamase (Enterobacter cloacae) (P05364 21-381 limits assumed): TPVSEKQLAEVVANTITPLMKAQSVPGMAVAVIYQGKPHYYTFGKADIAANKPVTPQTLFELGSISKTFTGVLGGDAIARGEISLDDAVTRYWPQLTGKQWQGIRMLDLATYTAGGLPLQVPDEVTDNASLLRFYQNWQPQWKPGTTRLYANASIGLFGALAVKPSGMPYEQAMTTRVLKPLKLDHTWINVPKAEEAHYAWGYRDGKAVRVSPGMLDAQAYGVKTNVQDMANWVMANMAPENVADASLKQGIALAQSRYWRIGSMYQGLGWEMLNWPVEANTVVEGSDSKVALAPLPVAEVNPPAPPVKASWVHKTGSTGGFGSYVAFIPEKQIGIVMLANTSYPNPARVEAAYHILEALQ

For `O=C(O)CCCCOC(=O)NOC(=O)Oc1ccccc1`, the Ratio [1] was 2.3, the Activity [2] was 26 Da and the K [3] was 2.8 ×10⁴ /M/s. For the same molecule, the “second-order inactivation rate constant (k_i)” value (Beta-lactamase) was 8.5 ×10³ /M/s.
`O=C(NOC(=O)Oc1ccccc1)OCCc1ccccc1` gave a Ratio [1] of 25, an Activity [2] of 26 Da and a K [3] of 3.7 ×10⁴ /M/s. For the same molecule, the “second-order inactivation rate constant (k_i)” value (Beta-lactamase) was 1.4 ×10³ /M/s.
In the case of `O=C(NOC(=O)Oc1ccccc1)OCc1ccccc1`, the Ratio [1] is reported as 2, the K [3] is reported as 6.1 ×10³ /M/s and the “second-order inactivation rate constant (k_i)” value (Beta-lactamase) is reported as 2 ×10³ /M/s.
For `N[C@H](CCCOC(=O)NOC(=O)Oc1ccccc1)C(=O)O`, the Ratio [1] was 1.25, the K [3] was 3.5 ×10⁴ /M/s and the “second-order inactivation rate constant (k_i)” value (Beta-lactamase) was 1.6 ×10⁴ /M/s.
In the case of `CCCCOC(=O)NOC(=O)Oc1ccccc1`, the Ratio [1] is reported as 2.4, the Activity [2] is reported as 185 Da and the K [3] is reported as 3.6 ×10³ /M/s. For the same molecule, the “second-order inactivation rate constant (k_i)” value (Beta-lactamase) was 1.1 ×10³ /M/s.
`N[C@H](Cc1ccc(OC(=O)NOC(=O)Oc2ccccc2)cc1)C(=O)O` was tested, and the Ratio [1] was < 1, the Activity [2] was 26 Da and the K [3] was 360 M⁻¹ s⁻¹. It also gave a second-order inactivation rate constant (k i) (Beta-lactamase) of 180 to 360 M⁻¹ s⁻¹.
